Reference: ChEMBL document CHEMBL5042476, “Structure-Based Design and Development of Chemical Probes Targeting Putative MOR-CCR5 Heterodimers to Inhibit Opioid Exacerbated HIV-1 Infectivity” (J Med Chem, 2021)
The source made the active and inactive calls. No cut-off for these calls is given here.

Key:
[1] = target: T1, Mu-type opioid receptor (Mus musculus, UniProt P42866); test: Displacement of [3H]-naloxone from mouse MOR expressed in CHO cells incubated for 1.5 hrs by competitive radioligand binding assay; format: cell-based
T1 sequence (P42866 whole entry): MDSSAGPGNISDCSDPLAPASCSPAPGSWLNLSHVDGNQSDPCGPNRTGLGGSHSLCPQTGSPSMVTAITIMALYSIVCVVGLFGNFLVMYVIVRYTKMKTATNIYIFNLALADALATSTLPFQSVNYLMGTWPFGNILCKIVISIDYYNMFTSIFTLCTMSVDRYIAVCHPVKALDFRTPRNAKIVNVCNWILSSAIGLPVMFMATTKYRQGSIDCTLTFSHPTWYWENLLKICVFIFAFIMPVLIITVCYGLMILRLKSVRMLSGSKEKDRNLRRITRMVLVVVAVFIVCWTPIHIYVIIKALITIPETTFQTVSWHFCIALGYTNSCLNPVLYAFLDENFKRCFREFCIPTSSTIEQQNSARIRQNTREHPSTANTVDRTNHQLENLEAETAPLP
Method in brief: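 Mouse MOR CHO membranes (30 μg) with [3H]naloxone and test compound in TME buffer (50 mM Tris, 3 mM MgCl2, 0.2 mM EGTA, pH 7.4), 1.5 h at 30 °C, then filtered. IC50 converted to Ki by Cheng–Prusoff.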

[2] = target: Mu-type opioid receptor (Mus musculus) (UniProt P42866); test: Agonist activity at mouse MOR expressed in CHO cell membranes assessed as stimulation of [35S]-GTPgammaS binding measured after 1 hr by scintillation counting analysis relative to DAMGO; format: functional; conditions: Cell membrane
Mu-type opioid receptor (Mus musculus), sequence (P42866 whole entry): as above

[3] = target: T1, Mu-type opioid receptor; test: Antagonist activity at mouse MOR expressed in CHO cells assessed as inhibition of DAMGO-induced calcium mobilization preincubated for 60 mins measured after 15 mins by calcium mobilization assay; format: functional, cell-based
Method in brief: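 mMOR-CHO cells transfected with Gα for 4 h, plated and cultured 24 h. Triplicates; IC50 by nonlinear regression.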

[4] = target: T2, C-C chemokine receptor type 5 (Homo sapiens, UniProt P51681); test: Antagonist activity at CCR5 (unknown origin) expressed in HOS cells co-expressing Gqi-5 assessed as inhibition CCL5-stimulated Ca2+ mobilization by calcium mobilization assay; format: functional, cell-based
Method in brief: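 HOS-CCR5 cells transfected with Gqi5, used 48 h post-transfection and loaded with Fluo4-AM for 45 min. Compound preincubated 15 min, then CCL5 (20 μL of 200 nM) added after 16 s of reading.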
Target sequence in this assay (P51681 whole entry): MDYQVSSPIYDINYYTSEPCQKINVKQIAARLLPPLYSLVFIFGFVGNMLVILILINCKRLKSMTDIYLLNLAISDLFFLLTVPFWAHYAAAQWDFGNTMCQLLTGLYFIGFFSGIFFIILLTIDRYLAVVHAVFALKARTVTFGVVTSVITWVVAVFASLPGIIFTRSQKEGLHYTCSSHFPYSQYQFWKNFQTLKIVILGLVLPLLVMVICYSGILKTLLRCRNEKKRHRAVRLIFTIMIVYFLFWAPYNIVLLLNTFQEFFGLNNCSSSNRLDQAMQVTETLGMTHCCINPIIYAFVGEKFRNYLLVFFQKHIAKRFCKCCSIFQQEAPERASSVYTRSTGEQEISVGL

[5] = Cytotoxicity against human GHOST CCR5 cells assessed as reduction in cell viability measured after 6 days by XTT assay; format: toxicity, cell-based; conditions: time 6 day, read-out: TC50
Method in brief: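 GHOST CCR5 cells treated in triplicate at the same 6 concentrations without virus, 6 days at 37 °C. XTT/PMS added for 4 h at 37 °C and absorbance read at 450 nm (650 nm reference).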

[6] = target: T2, C-C chemokine receptor type 5; test: Agonist activity at CCR5 (unknown origin) expressed in HOS cells co-expressing Gqi-5 assessed as stimulation of Ca2+ mobilization by calcium mobilization assay; format: functional, cell-based
Method in brief: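 HOS-CCR5 cells transiently transfected with Gqi5, used 48 h later. Fluo4-AM loaded 45 min, compounds added, plate read 120 s at ex494/em516. Agonist arm: compound response recorded against CCL5 under the same conditions.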
Target sequence in this assay (P51681 whole entry, looked up): as the sequence (P51681 whole entry) above

[7] = target: T1, Mu-type opioid receptor; test: Agonist activity at mouse MOR expressed in CHO cells coexpressing Gqi5 assessed as inhibition of DAMGO-induced calcium mobilization preincubated for 60 mins measured after 15 mins by calcium mobilization assay; format: functional, cell-based
Method in brief: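 CHO cells stably expressing mouse MOR, transfected with Gαq15 for 4 h, plated 10,000 cells/well and cultured 24 h. […] Calcium fluorescence read ex494/em516. Triplicate per concentration; IC50 by nonlinear regression.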

[8] = target: T2, C-C chemokine receptor type 5; test: Inhibition of CCR5-mediated Luc-expressing HIV1 BaL Env-pseudotype virus infection in CCR5 expressing leukocytes containing human PBMC assessed as inhibition of viral entry by measuring luminescence pretreated for 1 hr before infection measured after 2 days of infection; format: cell-based; conditions: filed as antagonist
Method in brief: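 […] donor PBMCs, 2×10^5/well, in RPMI with 20 U/mL IL-2. Compound added 1 h before infection with BaL Env-pseudotyped luciferase virus (1.5 ng p24/well) and kept in culture. Luminescence read after 2 days.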
Target sequence in this assay (P51681 whole entry, looked up): as the sequence (P51681 whole entry) above

[9] = target: T2, C-C chemokine receptor type 5; test: (§1) Inhibition of CCR5-mediated Luc-expressing HIV1 BaL Env-pseudotype virus infection in PHA-stimulated CCR5 expressing leukocytes containing human PBMC assessed as inhibition of viral entry in presence of 10 nM DMAGO by measuring luminescence at 100 nM pretreated for 1 hr before infection measured after 2 days of infection; format: cell-based; conditions: filed as antagonist
Method in brief: (§2)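 Compound 100 nM added 1 h before infection with BaL Env-pseudotyped luciferase virus (50 pg p24/10^6 cells) in 24-well plates. Lysate luciferase measured; RLU normalized to infected untreated cells.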
Target sequence in this assay (P51681 whole entry, looked up): as the sequence (P51681 whole entry) above

[10] = target: T2, C-C chemokine receptor type 5; test: Inhibition of CCR5-mediated Luc-expressing HIV1 BaL Env-pseudotype virus infection in PHA-stimulated CCR5 expressing leukocytes containing human PBMC assessed as inhibition of viral entry by measuring luminescence at 100 nM pretreated for 1 hr before infection measured after 2 days of infection; format: cell-based; method in brief: as §2
Target sequence in this assay (P51681 whole entry, looked up): as the sequence (P51681 whole entry) above

[11] = Therapeutic index, ratio of TC50 for human GHOST CCR5 cells to EC50 for inhibition of CCR5-mediated HIV-1 Bal entry in human GHOST CCR5 cells; format: toxicity, cell-based; conditions: read-out: TI
Method in brief: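 GHOST-CCR5 cells plated at 1×10^4/well, cultured 24 h, then compounds at 6 concentrations (0.001–100 μM) in triplicate. Efficacy plates got HIV-1 BaL at a predetermined titer; 6 days at 37 °C. Supernatant RT activity measured by tritiated TTP incorporation on poly rA/oligo dT gives EC50. […] TI = TC50/EC50.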

[12] = target: T2, C-C chemokine receptor type 5; test: as §1, with “morphine” for “DMAGO”; format: cell-based; conditions: filed as antagonist; method in brief: as §2
Target sequence in this assay (P51681 whole entry, looked up): as the sequence (P51681 whole entry) above

[13] = target: C-C chemokine receptor type 5 (Macaca mulatta, UniProt P61813); test: Displacement of […] from recombinant rhesus macaque CCR5 expressed in Chem-1 cells by competitive radioligand binding assay; format: cell-based
Method in brief: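 Rhesus CCR5 Chem-1 membranes (3 μg) in HEPES buffer pH 7.4 with 0.2% BSA, 0.10 nM [125I]MIP-1α and six concentrations from 0.1 nM to 10 μM, 90 min at 25 °C. Nonspecific binding with 0.1 μM MIP-1β; filters counted. Ki by Cheng–Prusoff (KD 0.31 nM, historical value).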

Row | Compound | Ki [1] [nM] | Emax [2] [%] | IC50 [3] [nM] | IC50 [4] [nM] | CC50 at 144 h [5] [nM] | Activity [6] | other results
1 | CC(C)c1nnc(CCNC(=O)COCC(=O)NCCCCCCCCCNC(=O)COCC(=O)N[C@@H]2CC[C@@]3(O)[C@H]4Cc5ccc(O)c6c5[C@@]3(CCN4CC3CC3)[C@H]2O6)n1C1C[C@H]2CC[C@@H](C1)N2CC[C@H](NC(=O)C1CCC(F)(F)CC1)c1ccccc1 (some centres not stated) | 11.2 | 4.27 | 74.4 | 965 |  |  | 
2 | CC(C)c1nnc(CCNC(=O)COCC(=O)NCCCCCCCNC(=O)COCC(=O)N[C@@H]2CC[C@@]3(O)[C@H]4Cc5ccc(O)c6c5[C@@]3(CCN4CC3CC3)[C@H]2O6)n1C1C[C@H]2CC[C@@H](C1)N2CC[C@H](NC(=O)C1CCC(F)(F)CC1)c1ccccc1 (some centres not stated) | 6.05 |  | 50 | 57.5 | > 100000 | inactive | EC50 [7]: 36.3 nM; inhibition [8]: Dose-Dependent Effect; inhibition [9]: 69%; inhibition [10]: 22%; selectivity ratio [11]: > 1080; inhibition [12]: 55%
3 | CC(C)c1nnc(CCNC(=O)COCC(=O)NCCCCCNC(=O)COCC(=O)N[C@@H]2CC[C@@]3(O)[C@H]4Cc5ccc(O)c6c5[C@@]3(CCN4CC3CC3)[C@H]2O6)n1C1C[C@H]2CC[C@@H](C1)N2CC[C@H](NC(=O)C1CCC(F)(F)CC1)c1ccccc1 (some centres not stated) | 4.23 | 19.4 | 1100 | 1260 |  |  | 
4 | Cc1nnc(C(C)C)n1C1C[C@H]2CC[C@@H](C1)N2CC[C@H](NC(=O)C1CCC(F)(F)CC1)c1ccc(NC(=O)COCC(=O)NCCCCCCCNC(=O)COCC(=O)N[C@@H]2CC[C@@]3(O)[C@H]4Cc5ccc(O)c6c5[C@@]3(CCN4CC3CC3)[C@H]2O6)cc1 (some centres not stated) | 51.8 | 11.7 | 40 | 126 | > 100000 |  | 
5 | CNC(=O)COCC(=O)NCCCCCCCNC(=O)COCC(=O)NCCc1nnc(C(C)C)n1[C@@H]1C[C@H]2CC[C@@H](C1)N2CC[C@H](NC(=O)C1CCC(F)(F)CC1)c1ccccc1 |  |  |  |  |  | inactive | Ki [13]: 41 nM
6 | Cc1nnc(C(C)C)n1[C@@H]1C[C@H]2CC[C@@H](C1)N2CC[C@H](NC(=O)C1CCC(F)(F)CC1)c1ccccc1 |  |  |  |  | > 500 |  | 
